Source: ChEMBL document CHEMBL4706607, “Anti-tubercular profile of new selenium-menadione conjugates against Mycobacterium tuberculosis H37Rv (ATCC 27294) strain and multidrug-resistant clinical isolates” (Eur J Med Chem, 2021)
In brackets after ≈: the same amount, converted by molar mass.

Legend:
[1] = system: Mycobacterium tuberculosis; experiment: Antimycobacterial activity against multidrug resistance Mycobacterium tuberculosis CDCT-16 clinical isolates assessed as reduction in bacterial growth by resazurin reduction microplate assay; type: functional
Procedure, shortened: (§1)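 REMA in Middlebrook 7H9 broth with 10% ADC. Compounds dissolved at 1 mg/mL in DMSO and diluted to 50 μg/mL in broth containing 5% DMSO. Ten-point two-fold dilutions gave 25.0 to 0.05 μg/mL. Growth and sterility controls on each plate. MIC was the lowest concentration preventing the blue-to-pink change.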

[2] = system: Mycobacterium tuberculosis; experiment: Antimycobacterial activity against multidrug resistance Mycobacterium tuberculosis CDCT-27 clinical isolates assessed as reduction in bacterial growth by resazurin reduction microplate assay; type: functional; procedure, shortened: as §1

SMILES	MIC [1] [µM]	MIC [2] [µM]
CC1=C(C[Se]C(=O)c2ccc(C)cc2)C(=O)c2ccccc2C1=O	> 10	> 10
CC1=C(C[Se]C(=O)c2ccc(Cl)cc2)C(=O)c2ccccc2C1=O	> 10	> 10
COc1ccc(C(=O)[Se]CC2=C(C)C(=O)c3ccccc3C2=O)cc1	> 10	> 10
CCCC(C)C(=O)[Se]CC1=C(C)C(=O)c2ccccc2C1=O (stereo not given)	> 10	> 10
CCCCC(=O)[Se]CC1=C(C)C(=O)c2ccccc2C1=O	> 10	> 10
CC1=C(C[Se]C(=O)c2ccccc2C)C(=O)c2ccccc2C1=O	3.1 (≈ 1.19 µg/mL)	3.1 (≈ 1.19 µg/mL)
CC1=C(C[Se]C(=O)c2ccccc2)C(=O)c2ccccc2C1=O	0.8 (≈ 0.295 µg/mL)	0.8 (≈ 0.295 µg/mL)
CCc1ccc(C(=O)[Se]CC2=C(C)C(=O)c3ccccc3C2=O)cc1	> 10	> 10
CC1=C(C[Se]C(=O)c2ccc(F)cc2)C(=O)c2ccccc2C1=O	0.8 (≈ 0.31 µg/mL)	3.1 (≈ 1.2 µg/mL)
NNC(=O)c1ccncc1 [ISONIAZID]	100 (≈ 13.7 µg/mL)	25 (≈ 3.43 µg/mL)
